These results are taken from ChEMBL document CHEMBL3232847, “Discovery of 6-phenylpyrimido[4,5-b][1,4]oxazines as potent and selective acyl CoA:diacylglycerol acyltransferase 1 (DGAT1) inhibitors with in vivo efficacy in rodents” (J Med Chem, 2014).

For one series, the target named is T1, Cytochrome P450 1A2 (Homo sapiens, UniProt P05177).
T1 sequence (P05177 whole entry): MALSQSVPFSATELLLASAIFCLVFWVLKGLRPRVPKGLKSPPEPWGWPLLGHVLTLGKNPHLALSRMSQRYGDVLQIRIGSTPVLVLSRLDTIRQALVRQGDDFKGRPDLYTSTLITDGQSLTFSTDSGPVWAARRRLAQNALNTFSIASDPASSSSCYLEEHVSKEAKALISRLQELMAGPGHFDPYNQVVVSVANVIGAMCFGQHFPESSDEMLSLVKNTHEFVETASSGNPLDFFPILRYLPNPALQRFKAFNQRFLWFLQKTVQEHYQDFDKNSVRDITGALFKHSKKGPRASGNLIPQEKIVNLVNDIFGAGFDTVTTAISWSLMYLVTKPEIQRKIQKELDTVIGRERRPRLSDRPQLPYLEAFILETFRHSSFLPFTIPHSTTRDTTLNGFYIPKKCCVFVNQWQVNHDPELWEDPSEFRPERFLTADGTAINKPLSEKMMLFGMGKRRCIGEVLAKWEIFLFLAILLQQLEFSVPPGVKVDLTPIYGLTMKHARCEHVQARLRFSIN
In words: Inhibition of CYP1A2 (unknown origin) at 10 uM. In kind it is ADME.

The target of another series is Cytochrome P450 2D6 (Homo sapiens, UniProt P10635). In words: Inhibition of CYP2D6 (unknown origin) at 10 uM. In kind it is ADME.
Chain of Cytochrome P450 2D6 (P10635 whole entry): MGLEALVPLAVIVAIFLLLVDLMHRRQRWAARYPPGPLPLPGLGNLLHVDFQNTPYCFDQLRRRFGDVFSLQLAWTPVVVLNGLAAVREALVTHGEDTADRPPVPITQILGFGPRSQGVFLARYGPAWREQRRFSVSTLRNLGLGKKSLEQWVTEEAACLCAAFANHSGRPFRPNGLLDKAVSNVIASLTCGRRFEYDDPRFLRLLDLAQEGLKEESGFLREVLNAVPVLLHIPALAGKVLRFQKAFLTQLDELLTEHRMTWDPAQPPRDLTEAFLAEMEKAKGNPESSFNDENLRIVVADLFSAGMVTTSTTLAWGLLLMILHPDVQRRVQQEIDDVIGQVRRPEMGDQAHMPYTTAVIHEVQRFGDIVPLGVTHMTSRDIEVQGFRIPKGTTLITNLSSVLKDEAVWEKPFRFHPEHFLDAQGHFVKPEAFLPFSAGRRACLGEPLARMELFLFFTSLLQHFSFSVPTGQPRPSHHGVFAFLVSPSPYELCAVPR
The next series has as its target Cytochrome P450 2C9 (Homo sapiens, UniProt P11712). In words: Inhibition of CYP2C9 (unknown origin) at 10 uM. In kind it is ADME.
A further series has as its target Cytochrome P450 3A4 (Homo sapiens, UniProt P08684). The series is described as follows: Inhibition of CYP3A4 (unknown origin) at 10 uM. In kind it is ADME.
The next series deals with Mus musculus. In words: Reduction in plasma triglyceride level in po dosed C57BL/6J mouse compound treated 30 mins prior to olive oil administration measured 3 hrs post olive oil administration relative to vehicle-treated control. In kind it is functional, organism-based. The gist of the method:
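Animals received vehicle or compound by oral gavage, then olive oil (5 mL/kg) by oral gavage 30 min later. Plasma triglycerides were measured before dosing and 3 h after the oil. The read-out was the change in TG from pre-dose, compared with vehicle-treated animals.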

A short description of series [1]: AUC in C57BL/6J mouse at 0.3 mg/kg, po. The note with it: plasma. In kind it is ADME, organism-based. The arrangement: dose 0.3 mg/kg, route oral.
Series [2] addresses T2, Sterol O-acyltransferase 2 (Homo sapiens, UniProt O75908).
T2 sequence (O75908 whole entry): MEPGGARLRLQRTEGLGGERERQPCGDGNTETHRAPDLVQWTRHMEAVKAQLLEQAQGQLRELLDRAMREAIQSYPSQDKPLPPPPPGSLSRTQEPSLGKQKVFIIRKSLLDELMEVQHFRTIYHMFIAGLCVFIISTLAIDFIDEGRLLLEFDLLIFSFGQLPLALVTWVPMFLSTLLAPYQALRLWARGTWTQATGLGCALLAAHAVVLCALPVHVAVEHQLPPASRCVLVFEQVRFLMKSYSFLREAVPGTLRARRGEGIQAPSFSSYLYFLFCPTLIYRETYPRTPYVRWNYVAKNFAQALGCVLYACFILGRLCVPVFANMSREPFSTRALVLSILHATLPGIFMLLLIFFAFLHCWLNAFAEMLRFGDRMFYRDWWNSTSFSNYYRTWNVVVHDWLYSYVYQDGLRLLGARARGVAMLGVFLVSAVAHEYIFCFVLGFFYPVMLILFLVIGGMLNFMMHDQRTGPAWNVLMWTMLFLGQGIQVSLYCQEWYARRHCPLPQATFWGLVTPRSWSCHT
In words: Inhibition of human full-length flag-tagged ACAT2 expressed in baculovirus infected insect cells using [14C]palmitoyl CoA as substrate after 10 mins by scintillation counting.

Series [3] can be described thus: AUC in Sprague-Dawley rat at 5 mg/kg, po. The note with it: plasma. The arrangement: dose 5 mg/kg, route oral. In kind it is ADME, organism-based.
The nature of series [4]: Clearance in cynomolgus monkey at 0.5 mg/kg, iv. The arrangement: dose 0.5 mg/kg, route intravenous. Conditions: in vivo. In kind it is ADME, organism-based, Macaca fascicularis.
Series [5] can be described thus: Oral bioavailability in cynomolgus monkey at 5 mg/kg. In kind it is ADME, organism-based, Macaca fascicularis. The note with it: in vivo.
For series [6], the system named is Rattus norvegicus. The series is described as follows: Toxicity in Sprague-Dawley rat assessed as change in clinical parameters at 10 mg/kg, po qd by 14-day multiple-dose toxicity study. In kind it is organism-based. The arrangement: dose 10 mg/kg, route oral. The note with it: in vivo. The gist of the method:
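Sprague−Dawley rats were dosed po once daily for 14 days. Clinical and histopathological findings were assessed, and plasma AUC was recorded for each dose.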

Series [7] is described as follows: AUC in Sprague-Dawley rat at 10 mg/kg, po qd. In kind it is ADME, organism-based. More on the design: dose 10 mg/kg, route oral. Conditions: plasma. The gist of the method: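 Sprague-Dawley rats dosed orally once daily for 14 days in a multiple-dose toxicity study at 10, 30 or 100 mg/kg. Plasma exposure was reported as AUC, and clinical and histopathological findings were recorded.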

The subject of series [8] is Cynomolgus monkey. The series is described as follows: Toxicity in cynomolgus monkey assessed as elevation of AST level at 10 to 30 mg/kg/day, po qd by 21-day multiple-dose toxicity study relative to control. Conditions: in vivo. The arrangement: route oral. In kind it is organism-based, Macaca fascicularis. The gist of the method:
(§1)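 Cynomolgus monkeys were dosed po once daily at 10 and 30 mg/kg for 21 days. ALT and AST levels, QTc intervals, and clinical and histopathological findings were assessed, and plasma AUC was recorded for each dose.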

In series [9] the test system is Cynomolgus monkey. The series is described as follows: Toxicity in cynomolgus monkey assessed as elevation of change in histopathological parameters at 10 to 30 mg/kg/day, po qd by 21-day multiple-dose toxicity study relative to control. In kind it is organism-based, Macaca fascicularis. More on the design: route oral. Conditions: in vivo. The gist of the method:
as §1

Series [10] in a line: Clearance in CD1 mouse at 0.5 mg/kg, iv. In kind it is ADME, organism-based. The arrangement: dose 0.5 mg/kg, route intravenous. The note with it: in vivo.
The nature of series [11]: Volume of distribution at steady state in CD1 mouse at 0.5 mg/kg, iv. In kind it is ADME, organism-based. More on the design: dose 0.5 mg/kg, route intravenous. Conditions: in vivo, read-out: Vdss.
Series [12] can be described thus: Half life in CD1 mouse at 0.5 mg/kg, iv. In kind it is ADME, organism-based. The note with it: in vivo. The arrangement: dose 0.5 mg/kg, route intravenous.
Series [13] in a line: Volume of distribution at steady state in Sprague-Dawley rat at 1 mg/kg, iv. In kind it is ADME, organism-based. More on the design: dose 1 mg/kg, route intravenous. The note with it: in vivo, read-out: Vdss.
A short description of series [14]: Clearance in beagle dog at 0.5 mg/kg, iv. In kind it is ADME, organism-based, Canis lupus familiaris. Conditions: in vivo. The arrangement: dose 0.5 mg/kg, route intravenous.
The nature of series [15]: AUC in cynomolgus monkey at 100 mg/kg, po administered as single dose relative to control. In kind it is ADME, organism-based, Macaca fascicularis. More on the design: dose 100 mg/kg, route oral. The note with it: plasma. The gist of the method: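 Cynomolgus monkeys received a single oral dose of 100 mg/kg. Plasma AUC was recorded alongside plasma liver enzymes ALT and AST.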

Series [16] is filed under the species Rattus norvegicus. In words: Inhibition of rat small intestine microsomal MGAT up to 10 uM by TLC technique in presence of monoacylglycerol and [14C] palmitoyl CoA. In kind it is microsomes.
Series [17] is described as follows: Oral Bioavailability in CD1 mouse at 2 mg/kg. In kind it is ADME, organism-based. The note with it: in vivo.
The nature of series [18]: Clearance in Sprague-Dawley rat at 1 mg/kg, iv. The arrangement: dose 1 mg/kg, route intravenous. The note with it: in vivo. In kind it is ADME, organism-based.

For orientation: AUC means concentration integrated over time. The term IC50 denotes the concentration that inhibits the measured activity by half. A word on the clearance: it is the rate of elimination divided by the concentration. For orientation: bioavailability means dose-corrected exposure relative to a reference, in per cent. Broadly, the half-life is the time in which the quantity being followed falls by half.

Active and inactive are the calls of the source. The rule behind the calls is not given here.

Chain of Cytochrome P450 2C9 (P11712 whole entry): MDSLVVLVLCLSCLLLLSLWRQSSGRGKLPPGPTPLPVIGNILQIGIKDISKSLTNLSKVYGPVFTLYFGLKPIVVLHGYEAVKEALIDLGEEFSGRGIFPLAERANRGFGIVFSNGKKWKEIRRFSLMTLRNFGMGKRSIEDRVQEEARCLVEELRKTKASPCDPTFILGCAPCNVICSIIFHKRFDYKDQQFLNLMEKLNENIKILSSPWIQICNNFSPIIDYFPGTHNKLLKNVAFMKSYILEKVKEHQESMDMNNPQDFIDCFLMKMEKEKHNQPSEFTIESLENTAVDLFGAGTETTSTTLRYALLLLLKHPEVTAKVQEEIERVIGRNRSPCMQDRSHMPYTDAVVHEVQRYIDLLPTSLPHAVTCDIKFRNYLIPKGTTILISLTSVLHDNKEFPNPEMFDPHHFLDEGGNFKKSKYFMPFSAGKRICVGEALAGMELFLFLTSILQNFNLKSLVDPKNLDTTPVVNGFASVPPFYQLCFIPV
Chain of Cytochrome P450 3A4 (P08684 whole entry): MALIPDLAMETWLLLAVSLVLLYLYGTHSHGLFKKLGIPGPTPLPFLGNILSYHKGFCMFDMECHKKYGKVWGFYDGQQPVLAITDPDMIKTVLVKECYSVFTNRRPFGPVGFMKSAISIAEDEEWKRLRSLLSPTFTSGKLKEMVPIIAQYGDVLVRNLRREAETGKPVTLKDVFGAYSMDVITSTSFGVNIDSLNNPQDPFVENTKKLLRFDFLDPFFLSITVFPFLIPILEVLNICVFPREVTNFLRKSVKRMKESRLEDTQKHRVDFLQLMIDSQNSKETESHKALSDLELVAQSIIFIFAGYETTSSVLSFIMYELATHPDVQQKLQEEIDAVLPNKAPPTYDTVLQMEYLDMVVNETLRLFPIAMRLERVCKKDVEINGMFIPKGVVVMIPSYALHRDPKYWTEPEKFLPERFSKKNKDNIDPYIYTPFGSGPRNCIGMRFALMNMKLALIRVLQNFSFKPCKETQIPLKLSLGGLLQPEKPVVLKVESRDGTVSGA

Regarding `CC1(C)Oc2nc(C(F)(F)F)nc(N)c2N=C1c1ccc2c(c1)CC[C@]21CC[C@@H](CC(=O)O)CC1`, the “inhibition (INH)” value on Cytochrome P450 1A2, at Cytochrome P450 2D6, against Cytochrome P450 2C9 and against Cytochrome P450 3A4 was “Not Active” each time. The Activity result in the series on Mus musculus was “Dose-dependent effect”; in the series on Rattus norvegicus [6] it was “Non-toxic”; in the series with Cynomolgus monkey [8], “Non-toxic”; in the series on Cynomolgus monkey [9], “Non-toxic”. The AUC was determined as 0.65 µM·h in [1], 22900 ng·h/mL in series [3] and 11 µM·h in [7]. Also, the IC50 in series [2] was more than 10 µM. The clearance in [4] was 0.333 mL/min/kg; in series [10], 7.5 mL/min/kg. Besides, the bioavailability in series [5] was found to be 99%. Further, the Vd in [11] came out at 2.8 L/kg. For the same compound, in [12], the half-life is 4.4 h.

Regarding `CC1(C)Oc2ncnc(N)c2N=C1c1ccc([C@H]2CC[C@H](CC(=O)O)CC2)cc1`, the Vd stood at 1.65 L/kg in series [13] and 0.79 L/kg in [11]. The results for the clearance in [14], in [10] and in series [18] were 11 mL/min/kg, 1.83 mL/min/kg and 9.17 mL/min/kg, respectively. For the same compound, the “inhibition (INH)” value against Cytochrome P450 1A2, against Cytochrome P450 2D6, at Cytochrome P450 2C9 and against Cytochrome P450 3A4 was “Not Active” in each case. For the same compound, the AUC in series [15] was determined as 1420 µM·h; in [1] it was 2.6 µM·h. In addition, the inhibition result in the series filed under Rattus norvegicus [16] is “inactive”. Besides, the half-life in series [12] is 4.7 h. In [17], this compound gave a bioavailability of 40%.
